The source of these data is ChEMBL document CHEMBL4007404, “Identification of High-Potency Human TLR8 and Dual TLR7/TLR8 Agonists in Pyrimidine-2,4-diamines” (J Med Chem, 2017).

Structures are written as SMILES. Activity calls are given as the source filed them. The calls are words filed in the database; no cut-off is given here.

In assay [1] the target is T1, Toll-like receptor 8 (Homo sapiens) (UniProt Q9NR97).
T1 sequence (whole entry): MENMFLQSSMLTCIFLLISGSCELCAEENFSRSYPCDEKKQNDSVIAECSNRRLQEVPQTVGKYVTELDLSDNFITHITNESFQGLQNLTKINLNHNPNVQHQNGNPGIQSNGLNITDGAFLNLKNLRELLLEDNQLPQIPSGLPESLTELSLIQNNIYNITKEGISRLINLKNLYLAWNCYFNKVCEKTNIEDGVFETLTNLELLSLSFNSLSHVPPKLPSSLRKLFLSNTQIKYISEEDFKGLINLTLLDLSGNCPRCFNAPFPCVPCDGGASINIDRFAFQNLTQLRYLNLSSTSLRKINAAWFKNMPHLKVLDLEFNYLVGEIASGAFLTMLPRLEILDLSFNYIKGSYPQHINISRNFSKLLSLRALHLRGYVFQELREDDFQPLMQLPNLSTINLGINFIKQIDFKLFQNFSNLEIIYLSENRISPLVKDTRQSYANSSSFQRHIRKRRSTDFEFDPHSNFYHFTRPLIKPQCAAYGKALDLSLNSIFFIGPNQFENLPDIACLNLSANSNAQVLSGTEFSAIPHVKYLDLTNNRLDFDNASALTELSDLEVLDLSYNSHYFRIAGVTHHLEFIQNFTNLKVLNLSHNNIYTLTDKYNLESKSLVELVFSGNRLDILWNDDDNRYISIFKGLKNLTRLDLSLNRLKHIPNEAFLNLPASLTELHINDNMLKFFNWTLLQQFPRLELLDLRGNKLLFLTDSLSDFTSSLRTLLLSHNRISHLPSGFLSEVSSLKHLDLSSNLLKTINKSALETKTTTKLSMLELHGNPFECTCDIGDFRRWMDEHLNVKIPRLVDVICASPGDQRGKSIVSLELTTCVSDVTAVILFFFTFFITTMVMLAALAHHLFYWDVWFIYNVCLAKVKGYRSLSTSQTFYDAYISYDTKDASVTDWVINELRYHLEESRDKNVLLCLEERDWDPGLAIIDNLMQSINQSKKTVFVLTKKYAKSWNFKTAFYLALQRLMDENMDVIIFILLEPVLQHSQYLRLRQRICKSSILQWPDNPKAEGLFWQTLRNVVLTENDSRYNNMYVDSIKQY
In words: Agonist activity at human TLR8 expressed in HEK293 cells co-expressing secreted alkaline phosphatase assessed as induction of NF-kappaB/AP-1 promoter activity by measuring increase in secreted alkaline phosphatase level at 100 uM by spectrophotometric method. It is filed as cell-based. In a few lines:
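HEK293 cells stably co-transfected with human TLR8 and NF-κB/AP-1-driven secreted alkaline phosphatase, kept in selection medium. Cells seeded at ~10⁵ cells/ml in 384-well plates with graded stimulus concentrations. Supernatant sAP read spectrophotometrically at 620 nm with an alkaline phosphatase-specific chromogen. TLR-2/-3/-4/-5/-9 reporter lines served as counter-screens.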

In assay [2] the target is T1, Toll-like receptor 8 (Homo sapiens). Briefly: Agonist activity at TLR8 in human […] conventional dendritic cells assessed as upregulation of CD80 expression after 16 hrs by efluor 780 dye based flow cytometry. The gist of the method: (§1)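 Human PBMCs were incubated with serial compound dilutions at 37 °C for 16 h, with DMSO controls. Cells were stained with eFluor780 viability dye, then lineage and DC antibodies plus CD80 PE, and fixed. 250,000 gated events were acquired. pDCs were gated as Live Lin⁻ CD123⁺ CD303⁺ CD304⁺ HLA-DR⁺. cDCs were gated as Lin⁻ CD1c⁺ CD141⁻ CD11c⁺ HLA-DR⁺ or Lin⁻ CD141⁺ CD1c⁻ HLA-DR⁺. Median fluorescence intensity was quantified.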

In assay [3] the target is T2, Toll-like receptor 7 (Homo sapiens) (UniProt Q9NYK1).
T2 sequence (whole entry): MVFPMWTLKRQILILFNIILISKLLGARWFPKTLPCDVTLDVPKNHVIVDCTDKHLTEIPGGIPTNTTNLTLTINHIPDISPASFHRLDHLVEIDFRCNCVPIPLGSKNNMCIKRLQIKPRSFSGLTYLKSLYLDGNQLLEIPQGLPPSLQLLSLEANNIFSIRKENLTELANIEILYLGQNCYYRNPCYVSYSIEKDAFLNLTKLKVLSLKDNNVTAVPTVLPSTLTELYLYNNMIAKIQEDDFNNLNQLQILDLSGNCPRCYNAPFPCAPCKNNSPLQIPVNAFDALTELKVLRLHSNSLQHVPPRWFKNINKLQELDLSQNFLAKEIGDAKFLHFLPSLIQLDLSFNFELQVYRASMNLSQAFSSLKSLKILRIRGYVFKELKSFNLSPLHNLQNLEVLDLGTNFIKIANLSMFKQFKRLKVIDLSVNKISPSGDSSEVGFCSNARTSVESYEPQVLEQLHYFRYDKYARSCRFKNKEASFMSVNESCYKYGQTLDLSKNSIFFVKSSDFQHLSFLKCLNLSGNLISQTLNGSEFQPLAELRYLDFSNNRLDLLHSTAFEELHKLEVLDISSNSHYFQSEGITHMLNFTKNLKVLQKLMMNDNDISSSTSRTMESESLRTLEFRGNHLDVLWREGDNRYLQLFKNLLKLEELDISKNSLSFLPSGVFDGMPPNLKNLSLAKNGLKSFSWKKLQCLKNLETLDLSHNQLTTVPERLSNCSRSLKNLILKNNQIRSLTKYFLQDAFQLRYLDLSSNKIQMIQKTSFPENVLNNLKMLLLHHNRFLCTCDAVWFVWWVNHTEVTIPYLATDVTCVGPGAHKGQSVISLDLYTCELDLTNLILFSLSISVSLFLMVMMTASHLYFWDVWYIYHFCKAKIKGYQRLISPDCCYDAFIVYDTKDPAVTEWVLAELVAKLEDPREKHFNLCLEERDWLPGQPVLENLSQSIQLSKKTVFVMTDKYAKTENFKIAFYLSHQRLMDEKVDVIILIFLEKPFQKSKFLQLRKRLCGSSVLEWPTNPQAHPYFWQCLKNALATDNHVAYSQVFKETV
Briefly: Agonist activity at TLR7 in human plasmacytoid dendritic cells assessed as upregulation of CD80 expression after 16 hrs by efluor 780 dye based flow cytometry. In a few lines: as §1
A general note: A flow cytometer gives signals particle by particle.

In assay [4] the target is T1, Toll-like receptor 8 (Homo sapiens). In words: Agonist activity at TLR8 in human CD141 positive conventional dendritic cells assessed as upregulation of CD80 expression after 16 hrs by efluor 780 dye based flow cytometry. In a few lines: as §1
The target in assay [5] is T2, Toll-like receptor 7 (Homo sapiens). Briefly: Agonist activity at TLR7 in human PBMC assessed as induction of IFN-alpha production after 16 hrs by multiplexed immunoassay. In a few lines:
(§2)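 Fresh human PBMCs were isolated from venous blood in cell preparation tubes. They were stimulated at 10^5 cells per well for 16 h with graded compound concentrations. Supernatants were taken off by centrifugation and assayed in duplicate on a 41-analyte magnetic bead cytokine/chemokine multiplex panel. Panel analytes include IFN-α2, IFN-γ, IL-12 (p40) and TNF-α.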

Assay [6] addresses T1, Toll-like receptor 8 (Homo sapiens). Briefly: Agonist activity at TLR8 in human PBMC assessed as induction of IFN-gamma production after 16 hrs by multiplexed immunoassay. The gist of the method:
as §2

The target is the same in assay [7]. In words: Agonist activity at TLR8 in human PBMC assessed as induction of TNF-alpha production after 16 hrs by multiplexed immunoassay. The gist of the method:
as §2

Assay [8] shares this target. In words: Agonist activity at TLR8 in human PBMC assessed as induction of IL-12p40 production after 16 hrs by multiplexed immunoassay. In a few lines: as §2

With `CCCCNc1nc(N)nc(C)c1CCCC1CCCCC1`, in assay [1], the outcome was inactive.
As for `CCCCNc1nc(N)nc(C)c1CCCN1CCOCC1`, the outcome in assay [2], in assay [3] and in assay [4] was Active.
Consider `CCCCNc1nc(N)nc(C)c1C#CCc1ccccc1`, for which, in assay [1], the result was inactive.
As for `CCCCNc1nc(N)nc(C)c1CCCc1ccccc1`, in assay [5], the outcome was Active. The outcome in assay [6] was inactive.
For the compound `CCCCNc1nc(N)nc(C)c1CCCn1c(C)nc2ccccc21`, the result in assay [7], in assay [5], in assay [6] and in assay [8] was Active.
Turning to `CCCCNc1nc(N)nc(C)c1CCCN1CCCCC1`, the outcome in assay [7], in assay [6] and in assay [8] was Active.
`CCCCNc1nc(N)nc(C)c1CCCN1Cc2ccccc2C1`: the result in assay [7], in assay [6] and in assay [8] was Active.
